Data published in ChEMBL document CHEMBL2375241, “Dioscin restores the activity of the anticancer agent adriamycin in multidrug-resistant human leukemia K562/adriamycin cells by down-regulating MDR1 via a mechanism involving NF-κB signaling inhibition” (J Nat Prod, 2013).
Activity calls are given as the source filed them. The rule behind the calls is not given here.

Assays:
Type in all cases: cell-based
[1] = Inhibition of NFkappaB signaling-mediated MDR1 activity in human K562/ADR cells assessed as increase in intracellular accumulation of adriamycin at 0.3 uM incubated for 24 hrs followed by adriamycin addition measured after 1 hr by flow cytometric analysis relative to K562 cells
Summary of the method: (§1)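 K562/ADR cells, 4 × 10^6 per well, pretreated with 0.3 μM for 24 h at 37 °C; K562 and untreated K562/ADR run alongside. All incubated with 25 μM ADR for 1 h at 37 °C and washed three times with ice-cold PBS. ADR autofluorescence read by flow cytometry (ex 488 nm, em 575 nm) as mean intensity; three experiments.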

[2] = Inhibition of NFkappaB signaling in human K562/ADR cells assessed as downregulation of MDR1 mRNA expression at 0.3 uM measured for 24 hrs by qRT-PCR analysis
Summary of the method: (§2)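 K562/ADR cells exposed to 0.3 μM for 0–48 h, or to various concentrations for 24 h. RNA isolated with TRIzol, then qRT-PCR: 95 °C 30 s, then 40 cycles of 95 °C 5 s and 60 °C 20 s. MDR1 quantified by ΔΔCT against β-actin; triplicate.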

[3] = target: T1, NF-kappa-B inhibitor alpha (Homo sapiens) (UniProt P25963); assay: Inhibition of TNFalpha-induced IkappaB-alpha phosphorylation in human K562/ADR cells assessed as decrease in NKkappaB activity at 0.3 uM measured at 12 to 48 hrs by Western blot analysis
T1 sequence (whole entry): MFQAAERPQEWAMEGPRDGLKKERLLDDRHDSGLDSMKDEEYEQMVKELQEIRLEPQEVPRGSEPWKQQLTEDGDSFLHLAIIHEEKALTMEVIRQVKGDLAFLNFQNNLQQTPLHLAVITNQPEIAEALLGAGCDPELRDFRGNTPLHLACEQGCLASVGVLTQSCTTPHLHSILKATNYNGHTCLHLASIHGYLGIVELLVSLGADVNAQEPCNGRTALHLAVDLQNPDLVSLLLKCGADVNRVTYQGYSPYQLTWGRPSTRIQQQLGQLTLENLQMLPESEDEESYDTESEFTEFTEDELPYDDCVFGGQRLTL
Summary of the method: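 K562/ADR cells incubated with 0.3 μM for 0–48 h, then TNF-α for 30 min. Lysates blotted for phospho-IκB-α Ser32/36 (1:1000) and β-actin, detected by ECL. Densities normalised to β-actin; three experiments.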

[4] = Inhibition of NFkappaB signaling in human K562/ADR cells assessed as inhibition of TNFalpha-induced MDR1 promoter activity at 0.1 to 0.3 uM after 24 hrs by luciferase reporter gene assay
Summary of the method: (§3)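 Cells plated overnight, then transiently co-transfected with hMDR1-Luc or NF-κB-Luc plus pRL-SV Renilla plasmid by lipofection. Exposed to compound and TNF-α for 24 h. Firefly luciferase normalised to Renilla in a dual-luciferase readout.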

[5] = Inhibition of NFkappaB signaling in human K562/ADR cells assessed as downregulation of MDR1 mRNA expression at 0.3 uM measured after 24 to 48 hrs by qRT-PCR analysis; summary of the method: as §2
[6] = Inhibition of NFkappaB signaling in human K562/ADR cells assessed as inhibition of TNFalpha-induced NFkappaB promoter activity at 0.1 to 0.3 uM after 24 hrs by luciferase reporter gene assay; summary of the method: as §3
[7] = Inhibition of NFkappaB signaling in human K562/ADR cells assessed as downregulation of MDR1 expression at 0.3 uM measured for 24 hrs by Western blot analysis
Summary of the method: (§4)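 K562/ADR cells treated with 0.3 μM for 0–48 h, or with various concentrations for 24 h, at 37 °C. Total protein extracted and 60 μg run on 10% SDS-PAGE, then PVDF. Blots probed with MDR1 antibody (1:100) and β-actin (1:500), detected by ECL. Band density normalised to β-actin; triplicate.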

[8] = Cytotoxicity against human K562/ADR cells assessed as cell viability after 48 hrs by MTT assay
Summary of the method: (§5)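 Cells grown in RPMI 1640 with 10% FBS at 37 °C, 5% CO2; K562/ADR kept off ADR for 2 weeks before use. Cells seeded at 4 × 10^3 per well, exposed to 0.1–100 μM for 48 h. MTT added for 4 h, then SDS–isobutanol–HCl solubilisation overnight, absorbance read at 570 nm. IC50 from three experiments.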

[9] = Inhibition of NFkappaB signaling in human K562/ADR cells assessed as downregulation of MDR1 expression at 0.3 uM measured after 24 to 48 hrs by Western blot analysis; summary of the method: as §4
K562 = assay: Cytotoxicity against human K562 cells assessed as cell viability after 48 hrs by MTT assay; summary of the method: as §5
[10] = Inhibition of NFkappaB signaling in human K562/ADR cells assessed as inhibition of TNFalpha-induced MDR1 expression at 0.3 uM after 24 hrs by Western blot analysis
Summary of the method: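 K562/ADR cells incubated 24 h with 0.3 μM plus 5 nM TNF-α. Lysates blotted for MDR1 (1:100) with β-actin (1:500) as loading control, detected by ECL. Densities normalised to β-actin; three experiments.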

[11] = Inhibition of NFkappaB signaling-mediated MDR1 activity in human K562/ADR cells assessed as increase in intracellular accumulation of adriamycin at 0.3 uM incubated for 24 hrs followed by adriamycin addition measured after 1 hr by flow cytometric analysis (reference value: 46.3%); summary of the method: as §1
[12] = Inhibition of NFkappaB signaling-mediated MDR1 activity in human K562/ADR cells assessed as potentiation of adriamycin-induced cytotoxicity after 48 hrs by MTT assay

With C[C@@H]1CC[C@@]2(OC1)O[C@H]1C[C@H]3[C@@H]4CC=C5C[C@@H](O[C@@H]6O[C@H](CO)[C@@H](O[C@@H]7O[C@@H](C)[C@H](O)[C@@H](O)[C@H]7O)[C@H](O)[C@H]6O[C@@H]6O[C@@H](C)[C@H](O)[C@@H](O)[C@H]6O)CC[C@]5(C)[C@H]4CC[C@]3(C)[C@H]1[C@@H]2C [DIOSCIN] the inhibition [1] was 59.8%, the inhibition [2] was 93.1% and the inhibition [3] was “Active”. The inhibition [4] was “Active”, the inhibition [5] was 97.8% and the inhibition [6] was “Active”. It also gave an inhibition [7] of 91.4%, an IC50 ([8]; Homo sapiens, K562/Adr) of 3.3 µM and an IC10 ([8]; human, k562/adr) of 0.3 µM. The inhibition [9] was 84.7%, the IC50 (K562; Homo sapiens, K562, 48 h) was 4.7 µM and the IC10 (K562; human, k562, 48 h) was 0.4 µM. For the same molecule, the inhibition [10] was “Active”, the inhibition [11] was 78.4% and the inhibition [12] was “Active”.
